Results published in ChEMBL document CHEMBL4304739, “Discovery of 3-(Indol-5-yl)-indazole Derivatives as Novel Myeloid Differentiation Protein 2/Toll-like Receptor 4 Antagonists for Treatment of Acute Lung Injury” (J Med Chem, 2019).
Activity calls are given as the source filed them. The calls are words filed in the database; no cut-off is given here.

Experiments:
[1] = molecular target: Vascular endothelial growth factor receptor 2 (Homo sapiens) (UniProt P35968); assay: Inhibition of wild-type human partial length VEGFR2 (R787 to P1253 residues) expressed in mammalian expression system at 1 uM by Kinomescan method
Method in brief: (§1)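 Single-concentration screen at 1 μM on the KINOMEscan panel (98 kinases), run by the platform provider. Results are given as percent of control: % Ctrl = [(test signal − positive control signal)/(negative control signal − positive control signal)] × 100. DMSO serves as negative control (100% Ctrl) and a control compound as positive control (0% Ctrl). Lower values mean stronger binding hits.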

[2] = molecular target: Serine/threonine-protein kinase STK11 (Homo sapiens) (UniProt Q15831); assay: Inhibition of wild-type human full length LKB1 (M1 to Q433 residues) expressed in bacterial expression system at 1 uM by Kinomescan method
Method in brief: (§2)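 KINOMEscan competition binding screen at 1 μM compound. Results reported as % of control = (test − positive control)/(DMSO negative control − positive control) × 100, where lower values mean stronger hits.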

[3] = molecular target: Cyclin-dependent kinase 9 (Homo sapiens) (UniProt P50750); assay: Inhibition of wild-type human full length CDK9 (M1 to F372 residues) expressed in bacterial expression system at 1 uM by Kinomescan method; method in brief: as §2
[4] = molecular target: Tyrosine-protein kinase JAK2 (Homo sapiens) (UniProt O60674); assay: Inhibition of wild-type human partial length JAK2 JH1 catalytic domain (A829 to G1132 residues) expressed in mammalian expression system at 1 uM by Kinomescan method
Method in brief: (§3)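 Binding-competition screen on the KINOMEscan platform, run by the provider, with the test compound at 1 μM. Readout is percent of control: (test signal − positive control signal)/(negative control signal − positive control signal) × 100. The DMSO negative control is set as 100% Ctrl and a control compound as 0% Ctrl. Lower values mean stronger hits.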

[5] = test system: Peritoneal macrophage; assay: Cytotoxicity against ICR mouse peritoneal macrophages assessed as reduction in cell viability up to 20 uM measured after 24 hrs by MTT assay; assay type: cell-based
Method in brief: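 Peritoneal macrophages from ICR mice, 2.0×10^4 cells/well in DMEM with 10% FBS. Cells exposed to compound for 24 h, then MTT (5 mg/ml in 0.9% NaCl) added for 4 h at 37 °C in 5% CO2. Absorbance read at 490 nm; final DMSO 0.1%.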

[6] = molecular target: Casein kinase I isoform gamma-1 (Homo sapiens) (UniProt Q9HCP0); assay: Inhibition of wild-type human partial length CSNK1G1 (T15 to S353 residues) expressed in bacterial expression system at 1 uM by Kinomescan method; method in brief: as §3
[7] = molecular target: Fibroblast growth factor receptor 2 (Homo sapiens) (UniProt P21802); assay: Inhibition of wild-type human partial length FGFR2 (D457 to E769 residues) expressed in bacterial expression system at 1 uM by Kinomescan method; method in brief: as §3
[8] = test system: Mus musculus; assay: Antiinflammatory activity in LPS-induced C57BL/6 mouse model of acute lung injury assessed as reduction in IL1beta mRNA level at 10 mg/kg, iv pretreated for 15 mins followed by LPS stimulation and measured after 6 hrs by SYBR green staining-based qRT-PCR analysis; assay type: functional, organism-based
Method in brief: (§4)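 Total lung RNA extracted, with DNase I removal of residual DNA. Quantitative PCR with mouse gene primers; each gene normalized to β-actin. C57BL/6 mice given compound iv 15 min before intraperitoneal LPS (20 mg/kg) and killed at 6 h.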

[9] = molecular target: TGF-beta receptor type-1 (Homo sapiens) (UniProt P36897); assay: Inhibition of wild-type human partial length TGFBR1 (D179 to M503 residues) expressed in bacterial expression system at 1 uM by Kinomescan method; method in brief: as §1
[10] = test system: Mus musculus; assay: Antiinflammatory activity in LPS-induced C57BL/6 mouse model of acute lung injury assessed as reduction in F4/80 positive macrophage at 5 to 10 mg/kg, iv pretreated for 15 mins followed by LPS stimulation and measured after 6 hrs by ABC/hematoxylin staining-based immunohistochemistry analysis; assay type: functional, organism-based
Method in brief: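 Male C57BL/6 mice (18−22 g; n=8 per group). Compound in 0.1% CMC-Na given by tail vein injection 15 min before intraperitoneal LPS (20 mg/kg); controls received saline. Mice were sacrificed 6 h after LPS, and serum and lung tissue were collected.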

[11] = molecular target: Tyrosine-protein kinase BTK (Homo sapiens) (UniProt Q06187); assay: Inhibition of wild-type human full length BTK (M1 to S659 residues) expressed in mammalian expression system at 1 uM by Kinomescan method; method in brief: as §2
[12] = molecular target: Mitogen-activated protein kinase 10 (Homo sapiens) (UniProt P53779); assay: Inhibition of wild-type human partial length JNK3 (V28 to Q422 residues) expressed in mammalian expression system at 1 uM by Kinomescan method; method in brief: as §3
[13] = molecular target: Receptor tyrosine-protein kinase erbB-2 (Homo sapiens) (UniProt P04626); assay: Inhibition of wild-type human partial length ERBB2 (K646 to V1225 residues) expressed in mammalian expression system at 1 uM by Kinomescan method; method in brief: as §3
[14] = molecular target: Glycogen synthase kinase-3 beta (Homo sapiens) (UniProt P49841); assay: Inhibition of wild-type human full length GSK3B (M1 to T433 residues) expressed in mammalian expression system at 1 uM by Kinomescan method; method in brief: as §2
[15] = test system: Mus musculus; assay: Antiinflammatory activity in LPS-induced C57BL/6 mouse model of acute lung injury assessed as reduction in COX2 mRNA level at 10 mg/kg, iv pretreated for 15 mins followed by LPS stimulation and measured after 6 hrs by SYBR green staining-based qRT-PCR analysis; assay type: functional, organism-based; method in brief: as §4
[16] = molecular target: Fibroblast growth factor receptor 3 (Homo sapiens) (UniProt P22607); assay: Inhibition of wild-type human partial length FGFR3 (R442 to S771 residues) expressed in bacterial expression system at 1 uM by Kinomescan method; method in brief: as §3
[17] = molecular target: Serine/threonine-protein kinase RIO2 (Homo sapiens) (UniProt Q9BVS4); assay: Inhibition of wild-type human partial length RIOK2 (M1 to D313 residues) expressed in mammalian expression system at 1 uM by Kinomescan method; method in brief: as §3
[18] = molecular target: Ephrin type-A receptor 2 (Homo sapiens) (UniProt P29317); assay: Inhibition of wild-type human partial length EPHA2 (T593 to V891 residues) expressed in bacterial expression system at 1 uM by Kinomescan method; method in brief: as §3
[19] = molecular target: Mitogen-activated protein kinase 14 (Homo sapiens) (UniProt Q16539); assay: Inhibition of wild-type human full length p38-alpha (M1 to S360 residues) expressed in bacterial expression system at 1 uM by Kinomescan method; method in brief: as §2
[20] = molecular target: Serine/threonine-protein kinase B-raf (Homo sapiens) (UniProt P15056); assay: Inhibition of wild-type human partial length BRAF (S429 to E741 residues) expressed in mammalian expression system at 1 uM by Kinomescan method; method in brief: as §3
[21] = test system: Tyrosine-protein kinase ABL1 (Homo sapiens), P00519 [E255K]; assay: Inhibition of human phosphorylated ABL1 E255K mutant (S229 to K512 residues) expressed in mammalian expression system at 1 uM by Kinomescan method; method in brief: as §2

Sequence of Tyrosine-protein kinase JAK2 (Homo sapiens) (O60674 whole entry, the tested form may be a part): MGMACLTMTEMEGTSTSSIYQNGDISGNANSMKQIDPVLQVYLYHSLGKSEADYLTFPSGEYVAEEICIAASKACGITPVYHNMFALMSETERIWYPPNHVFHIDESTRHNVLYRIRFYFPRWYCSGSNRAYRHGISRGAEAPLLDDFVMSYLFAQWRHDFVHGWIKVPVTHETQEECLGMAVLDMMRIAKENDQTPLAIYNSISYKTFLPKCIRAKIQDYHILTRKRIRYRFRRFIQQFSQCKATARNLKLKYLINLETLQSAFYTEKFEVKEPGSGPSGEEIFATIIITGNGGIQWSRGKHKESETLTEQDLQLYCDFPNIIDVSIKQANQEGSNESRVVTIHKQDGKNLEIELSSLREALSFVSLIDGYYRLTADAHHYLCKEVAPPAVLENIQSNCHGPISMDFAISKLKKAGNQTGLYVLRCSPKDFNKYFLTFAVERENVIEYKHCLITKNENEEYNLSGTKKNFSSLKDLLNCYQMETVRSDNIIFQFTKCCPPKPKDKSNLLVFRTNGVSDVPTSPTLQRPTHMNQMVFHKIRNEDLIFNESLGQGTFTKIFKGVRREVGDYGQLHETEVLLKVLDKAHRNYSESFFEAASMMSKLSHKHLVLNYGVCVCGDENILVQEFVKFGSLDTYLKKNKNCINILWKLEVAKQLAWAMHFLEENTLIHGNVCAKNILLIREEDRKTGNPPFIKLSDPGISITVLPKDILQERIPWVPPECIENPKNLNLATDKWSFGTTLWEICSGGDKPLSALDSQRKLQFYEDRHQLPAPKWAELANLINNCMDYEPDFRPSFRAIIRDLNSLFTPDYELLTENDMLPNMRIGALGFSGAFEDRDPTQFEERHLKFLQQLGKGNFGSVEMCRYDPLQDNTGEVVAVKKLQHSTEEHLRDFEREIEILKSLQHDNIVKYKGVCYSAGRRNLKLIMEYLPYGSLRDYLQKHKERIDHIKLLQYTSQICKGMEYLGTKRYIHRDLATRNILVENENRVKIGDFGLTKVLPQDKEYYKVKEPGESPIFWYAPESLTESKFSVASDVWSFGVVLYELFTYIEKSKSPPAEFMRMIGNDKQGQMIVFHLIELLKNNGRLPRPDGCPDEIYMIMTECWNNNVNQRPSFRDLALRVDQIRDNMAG
Sequence of Receptor tyrosine-protein kinase erbB-2 (Homo sapiens) (P04626 whole entry, the tested form may be a part): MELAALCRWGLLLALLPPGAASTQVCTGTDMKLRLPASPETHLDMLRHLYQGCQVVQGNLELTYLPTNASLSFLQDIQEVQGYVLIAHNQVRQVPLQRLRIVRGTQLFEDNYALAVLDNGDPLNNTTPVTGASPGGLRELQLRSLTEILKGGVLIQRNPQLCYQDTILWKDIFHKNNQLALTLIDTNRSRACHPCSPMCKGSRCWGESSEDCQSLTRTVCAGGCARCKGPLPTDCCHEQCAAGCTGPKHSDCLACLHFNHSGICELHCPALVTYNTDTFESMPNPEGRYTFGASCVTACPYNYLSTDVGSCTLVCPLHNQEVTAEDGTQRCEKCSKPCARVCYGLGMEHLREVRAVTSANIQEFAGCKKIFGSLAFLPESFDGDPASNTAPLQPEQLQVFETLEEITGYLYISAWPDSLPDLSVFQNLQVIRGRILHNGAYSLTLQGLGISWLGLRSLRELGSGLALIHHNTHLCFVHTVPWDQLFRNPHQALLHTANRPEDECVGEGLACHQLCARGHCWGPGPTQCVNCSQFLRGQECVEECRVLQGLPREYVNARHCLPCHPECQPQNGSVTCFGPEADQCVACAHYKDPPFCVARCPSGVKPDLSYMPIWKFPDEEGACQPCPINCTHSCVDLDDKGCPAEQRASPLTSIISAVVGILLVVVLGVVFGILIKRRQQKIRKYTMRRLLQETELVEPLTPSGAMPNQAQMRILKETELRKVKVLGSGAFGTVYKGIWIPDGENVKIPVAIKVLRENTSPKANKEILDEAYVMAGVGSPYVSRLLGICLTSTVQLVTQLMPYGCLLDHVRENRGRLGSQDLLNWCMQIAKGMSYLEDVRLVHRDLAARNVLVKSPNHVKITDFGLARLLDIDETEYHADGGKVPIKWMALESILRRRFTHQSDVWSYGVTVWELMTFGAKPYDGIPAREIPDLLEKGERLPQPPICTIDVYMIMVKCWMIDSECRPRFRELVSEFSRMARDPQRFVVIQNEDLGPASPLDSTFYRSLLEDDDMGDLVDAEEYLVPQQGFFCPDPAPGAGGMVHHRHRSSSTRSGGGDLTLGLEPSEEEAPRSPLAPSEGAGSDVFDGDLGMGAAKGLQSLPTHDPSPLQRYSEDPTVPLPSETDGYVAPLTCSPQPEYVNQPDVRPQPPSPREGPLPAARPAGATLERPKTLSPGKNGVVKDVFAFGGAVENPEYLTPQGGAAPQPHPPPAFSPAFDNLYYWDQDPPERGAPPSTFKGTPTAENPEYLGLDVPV
Sequence of Cyclin-dependent kinase 9 (Homo sapiens) (P50750 whole entry, the tested form may be a part): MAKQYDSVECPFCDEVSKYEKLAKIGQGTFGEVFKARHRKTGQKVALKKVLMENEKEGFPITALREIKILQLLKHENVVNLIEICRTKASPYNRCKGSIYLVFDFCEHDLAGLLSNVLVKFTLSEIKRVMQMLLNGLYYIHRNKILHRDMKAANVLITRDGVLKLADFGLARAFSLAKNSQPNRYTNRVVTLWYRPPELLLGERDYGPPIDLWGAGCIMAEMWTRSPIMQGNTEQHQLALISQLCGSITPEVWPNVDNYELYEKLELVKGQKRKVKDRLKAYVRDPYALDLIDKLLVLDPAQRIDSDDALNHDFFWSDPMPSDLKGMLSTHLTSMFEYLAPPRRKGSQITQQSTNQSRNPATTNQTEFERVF
Sequence of Ephrin type-A receptor 2 (Homo sapiens) (P29317 whole entry, the tested form may be a part): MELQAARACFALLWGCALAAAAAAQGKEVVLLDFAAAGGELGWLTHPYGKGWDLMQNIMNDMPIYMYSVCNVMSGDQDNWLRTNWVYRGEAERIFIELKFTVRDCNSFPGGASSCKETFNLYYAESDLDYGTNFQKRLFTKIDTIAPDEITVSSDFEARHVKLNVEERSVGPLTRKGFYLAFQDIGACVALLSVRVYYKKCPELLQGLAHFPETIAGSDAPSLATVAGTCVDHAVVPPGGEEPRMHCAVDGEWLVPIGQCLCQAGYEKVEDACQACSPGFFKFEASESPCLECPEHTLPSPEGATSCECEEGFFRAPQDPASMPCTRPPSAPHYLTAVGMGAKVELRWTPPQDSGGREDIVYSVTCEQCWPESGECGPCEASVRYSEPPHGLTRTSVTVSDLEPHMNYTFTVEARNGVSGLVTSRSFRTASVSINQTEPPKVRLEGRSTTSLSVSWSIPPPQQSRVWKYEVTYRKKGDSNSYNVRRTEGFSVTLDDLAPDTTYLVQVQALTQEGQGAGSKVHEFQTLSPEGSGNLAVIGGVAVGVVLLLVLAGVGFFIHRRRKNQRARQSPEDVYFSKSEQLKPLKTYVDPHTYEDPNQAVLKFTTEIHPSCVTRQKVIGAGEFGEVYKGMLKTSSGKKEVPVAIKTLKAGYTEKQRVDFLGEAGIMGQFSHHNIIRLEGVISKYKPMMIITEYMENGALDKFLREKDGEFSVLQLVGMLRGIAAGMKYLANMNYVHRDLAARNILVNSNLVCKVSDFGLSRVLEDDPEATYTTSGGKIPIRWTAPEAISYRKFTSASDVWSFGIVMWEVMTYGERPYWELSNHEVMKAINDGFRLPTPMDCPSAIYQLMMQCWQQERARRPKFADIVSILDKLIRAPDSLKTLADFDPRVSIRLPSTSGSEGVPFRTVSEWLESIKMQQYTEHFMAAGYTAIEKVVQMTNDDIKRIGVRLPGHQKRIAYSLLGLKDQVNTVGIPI
Sequence of Fibroblast growth factor receptor 3 (Homo sapiens) (P22607 23-806 limits assumed): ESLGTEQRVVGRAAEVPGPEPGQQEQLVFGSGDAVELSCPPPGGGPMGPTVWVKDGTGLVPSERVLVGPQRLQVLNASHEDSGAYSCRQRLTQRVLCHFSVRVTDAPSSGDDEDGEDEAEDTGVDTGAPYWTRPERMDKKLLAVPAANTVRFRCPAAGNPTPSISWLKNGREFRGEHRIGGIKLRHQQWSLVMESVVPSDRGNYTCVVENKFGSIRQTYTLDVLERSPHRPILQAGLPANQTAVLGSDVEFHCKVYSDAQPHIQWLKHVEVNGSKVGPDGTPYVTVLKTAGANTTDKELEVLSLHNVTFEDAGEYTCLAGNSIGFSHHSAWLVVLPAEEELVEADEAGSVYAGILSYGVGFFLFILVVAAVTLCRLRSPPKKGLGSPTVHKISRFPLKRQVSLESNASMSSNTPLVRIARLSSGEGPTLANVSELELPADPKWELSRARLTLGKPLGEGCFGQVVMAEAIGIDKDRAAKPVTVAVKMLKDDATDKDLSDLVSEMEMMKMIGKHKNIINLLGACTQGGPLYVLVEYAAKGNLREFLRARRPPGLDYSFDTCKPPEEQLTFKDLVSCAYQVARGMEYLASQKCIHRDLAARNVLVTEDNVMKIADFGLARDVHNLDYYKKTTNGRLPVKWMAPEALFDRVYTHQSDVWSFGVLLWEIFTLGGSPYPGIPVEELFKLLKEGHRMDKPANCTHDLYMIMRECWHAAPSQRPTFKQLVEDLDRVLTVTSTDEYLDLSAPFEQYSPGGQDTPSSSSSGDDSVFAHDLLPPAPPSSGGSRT
Sequence of Casein kinase I isoform gamma-1 (Homo sapiens) (Q9HCP0 whole entry, looked up, the tested form may be a part, canonical isoform): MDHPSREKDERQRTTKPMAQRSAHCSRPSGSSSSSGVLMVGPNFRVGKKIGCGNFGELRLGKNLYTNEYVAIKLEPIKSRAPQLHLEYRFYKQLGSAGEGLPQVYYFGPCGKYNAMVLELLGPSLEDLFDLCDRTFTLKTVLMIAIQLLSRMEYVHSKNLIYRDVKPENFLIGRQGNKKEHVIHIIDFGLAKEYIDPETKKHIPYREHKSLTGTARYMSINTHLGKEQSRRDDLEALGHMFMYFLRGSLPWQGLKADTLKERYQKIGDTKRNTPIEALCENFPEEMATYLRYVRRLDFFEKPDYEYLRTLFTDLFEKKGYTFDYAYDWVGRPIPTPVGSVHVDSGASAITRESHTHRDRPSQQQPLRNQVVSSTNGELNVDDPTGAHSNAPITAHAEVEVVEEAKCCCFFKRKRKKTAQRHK

How did the inhibition [1] turn out when `O=C(Nc1ccc2[nH]nc(-c3ccc4[nH]ccc4c3)c2c1)c1c(Cl)cccc1Cl` was run?
Its inhibition is “inactive”.

And the inhibition [2]?
Its inhibition is “inactive”.

And the inhibition [3]?
The inhibition was “inactive”.

And the inhibition [4]?
The inhibition was “inactive”.

What about the Activity [5] of the same molecule?
Its Activity is “Non-Toxic”.

And the inhibition [6]?
Its inhibition is “inactive”.

And the inhibition [7]?
The inhibition was “inactive”.

And the Activity [8]?
Its Activity is “Active”.

And the inhibition [9]?
Its inhibition is “inactive”.

And the Activity [10]?
Its Activity is “Active”.

What about the inhibition [11] of the same molecule?
The inhibition was “inactive”.

What about the inhibition [12] of the same molecule?
The inhibition was “inactive”.

What about the inhibition [13] of the same molecule?
The inhibition was “inactive”.

What about the inhibition [14] of the same molecule?
Its inhibition is “inactive”.

And the Activity [15]?
Its Activity is “Active”.

And the inhibition [16]?
The inhibition was “inactive”.

What about the inhibition [17] of the same molecule?
Its inhibition is “inactive”.

What about the inhibition [18] of the same molecule?
The inhibition was “inactive”.

And the inhibition [19]?
The inhibition was “inactive”.

What about the inhibition [20] of the same molecule?
Its inhibition is “inactive”.

What about the inhibition [21] of the same molecule?
Its inhibition is “inactive”.
